In experiment [1] the target is T1, Neuronal acetylcholine receptor; alpha4/beta2 (Homo sapiens, UniProt P17787+P43681). Description: Displacement of [3H]nicotine from human alpha4beta2 nAChR expressed in human SH-EP1 cells. The format is cell-based. In a few lines:
(§1)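 Binding to membranes from the cell lines: homogenised in PBS pH 7.4, spun at 40000g for 20 min at 4 °C, then incubated 2 h on ice in PBS with competitor (0.001 nM to 100 μM) and radioligand. Filters washed in ice-cold PBS and counted by scintillation. IC50 from nonlinear regression; Ki by Cheng-Prusoff. Minimum of three assays, ± SEM.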
For orientation: Displacement assays read how much labelled ligand stays bound in the presence of the test substance.

Experiment [2] concerns the target T1, Neuronal acetylcholine receptor; alpha4/beta2. Description: Agonist activity at human alpha4beta2 nAChR low sensitivity form expressed in human SH-EP1 cells assessed as increase in calcium flux by FLIPR. It counts as functional, cell-based. A general note: Calcium flux is commonly read through the fluorescence of an indicator in the cells.
For experiment [3] the target is unchanged. Description: Agonist activity at human alpha4beta2 nAChR expressed in human SH-EP1 cells by whole cell voltage clamp based electrophysiology method. The format is functional. Summed up: (§2)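 Whole-cell voltage clamp at -60 mV, room temperature (22 ± 1 °C), one cell per agonist load, Dynaflow fast application. Agonist applied 1 s for α4β2 and 0.5 s for α7, with 30 s washout. Tris-based pipette solution, pH 7.3. Concentration-response data fitted to the Hill equation, with α4β2 fitted as the sum of two Hill equations. Max % relative to 1 mM ACh.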

The target in experiment [4] is T2, Neuronal acetylcholine receptor; alpha3/beta4 (Homo sapiens, UniProt P30926+P32297). Description: Agonist activity at human alpha3beta4 nAChR expressed in human SH-SY5Y cells assessed as increase in calcium flux by FLIPR relative to 10 uM nicotine. It counts as functional, cell-based.
Experiment [5] in a line: Agonist activity at human nAChR alpha6/alpha3beta2beta3 V273S mutant expressed in HEK293T cells by FLIPR relative to 10 uM nicotine. It counts as functional, HEK-293T.
The target of experiment [6] is Neuronal acetylcholine receptor subunit alpha-7 (Homo sapiens, UniProt P36544). Description: Displacement of [3H]epibatidine from human alpha7 nAChR expressed in human HEK/RIC3 cells. The format is cell-based. Summed up: as §1
The nature of experiment [7]: Agonist activity at human nAChR alpha6/alpha3beta2beta3 V273S mutant expressed in HEK293T cells by FLIPR. It counts as functional, cell-based. As to conditions: HEK-293T.
Experiment [8] is described as follows: Agonist activity at rat alpha7 nAChR T6'S59 mutant expressed in rat GH4C1 cells by whole cell voltage clamp based electrophysiology method relative to 1 mM acetylcholine. It counts as functional, GH4-C1. Summed up: as §2
Experiment [9] addresses T2, Neuronal acetylcholine receptor; alpha3/beta4. Description: Agonist activity at human alpha3beta4 nAChR expressed in human SH-SY5Y cells assessed as increase in calcium flux by FLIPR. It counts as functional, cell-based.
In experiment [10] the target is T1, Neuronal acetylcholine receptor; alpha4/beta2. Description: Agonist activity at human alpha4beta2 nAChR high sensitivity form expressed in human SH-EP1 cells assessed as increase in calcium flux by FLIPR relative to 10 uM nicotine. The format is functional, cell-based.
A short description of experiment [11]: Agonist activity at rat alpha7 nAChR T6'S59 mutant expressed in rat GH4C1 cells by whole cell voltage clamp based electrophysiology method. It counts as functional. The conditions noted are these: GH4-C1. In a few lines:
as §2

The target of experiment [12] is T1, Neuronal acetylcholine receptor; alpha4/beta2. Description: Agonist activity at human alpha4beta2 nAChR expressed in human SH-EP1 cells by whole cell voltage clamp based electrophysiology method relative to 1 mM acetylcholine. The format is functional. Summed up:
as §2

The target is the same in experiment [13]. Description: Agonist activity at human alpha4beta2 nAChR high sensitivity form expressed in human SH-EP1 cells assessed as increase in calcium flux by FLIPR. It counts as functional, cell-based.
The target is the same in experiment [14]. Description: Agonist activity at human alpha4beta2 nAChR low sensitivity form expressed in human SH-EP1 cells assessed as increase in calcium flux by FLIPR relative to 10 uM nicotine. The format is functional, cell-based.
The target in experiment [15] is Neuronal acetylcholine receptor; alpha3/alpha6/beta2/beta3 (Homo sapiens, UniProt P17787+P32297+Q05901+Q15825). Description: Displacement of [3H]epibatidine from human alpha6/alpha3beta2beta3 nAChR expressed in HEK293T cells.
Experiment [16] addresses Nicotinic acetylcholine receptor alpha6/alpha3/beta2/beta3 (Rattus norvegicus, UniProt P04757+P12390+P12391+P43143). Description: Agonist activity at alpha6/alpha3beta2beta3 nAChR in Sprague-Dawley rat striatal synaptosomes assessed as induction of dopamine release. It counts as functional, subcellular, Brain.
Experiment [17] has as its target Nicotinic acetylcholine receptor alpha6/alpha3/beta2/beta3 (Rattus norvegicus) (UniProt P04757+P12390+P12391+P43143). Description: Agonist activity at alpha6/alpha3beta2beta3 nAChR in Sprague-Dawley rat striatal synaptosomes assessed as induction of dopamine release relative to 10 uM nicotine. The format is functional, subcellular. The conditions noted are these: Brain.

For experiment [18], the target named is T2, Neuronal acetylcholine receptor; alpha3/beta4. Description: Displacement of [3H]epibatidine from human alpha3beta4 nAChR expressed in human SH-SY5Y cells. It counts as cell-based. Summed up: as §1
The species entered for experiment [19] is Homo sapiens. Description: Ratio of EC50 for human nAChR alpha6/alpha3beta2beta3 V273S mutant to Ki for human alpha6/alpha3beta2beta3 nAChR.
The species entered for experiment [20] is Homo sapiens. Description: Selectivity index, ratio of Ki for human alpha3beta4 nAChR to Ki for human alpha4beta2 nAChR.

T1 sequence (P17787 whole entry): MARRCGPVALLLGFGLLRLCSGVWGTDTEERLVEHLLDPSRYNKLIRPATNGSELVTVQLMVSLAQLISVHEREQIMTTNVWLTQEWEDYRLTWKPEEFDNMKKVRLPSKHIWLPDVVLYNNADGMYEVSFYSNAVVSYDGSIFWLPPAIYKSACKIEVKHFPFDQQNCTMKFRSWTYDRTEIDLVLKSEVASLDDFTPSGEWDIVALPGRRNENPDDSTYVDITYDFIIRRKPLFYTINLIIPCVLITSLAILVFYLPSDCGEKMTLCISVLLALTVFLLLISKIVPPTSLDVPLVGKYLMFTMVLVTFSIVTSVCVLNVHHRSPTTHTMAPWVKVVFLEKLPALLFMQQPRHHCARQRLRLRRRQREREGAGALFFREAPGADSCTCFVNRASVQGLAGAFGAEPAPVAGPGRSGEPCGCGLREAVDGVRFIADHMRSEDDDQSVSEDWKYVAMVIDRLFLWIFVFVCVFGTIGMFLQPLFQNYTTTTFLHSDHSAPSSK
T1 sequence (P43681 whole entry): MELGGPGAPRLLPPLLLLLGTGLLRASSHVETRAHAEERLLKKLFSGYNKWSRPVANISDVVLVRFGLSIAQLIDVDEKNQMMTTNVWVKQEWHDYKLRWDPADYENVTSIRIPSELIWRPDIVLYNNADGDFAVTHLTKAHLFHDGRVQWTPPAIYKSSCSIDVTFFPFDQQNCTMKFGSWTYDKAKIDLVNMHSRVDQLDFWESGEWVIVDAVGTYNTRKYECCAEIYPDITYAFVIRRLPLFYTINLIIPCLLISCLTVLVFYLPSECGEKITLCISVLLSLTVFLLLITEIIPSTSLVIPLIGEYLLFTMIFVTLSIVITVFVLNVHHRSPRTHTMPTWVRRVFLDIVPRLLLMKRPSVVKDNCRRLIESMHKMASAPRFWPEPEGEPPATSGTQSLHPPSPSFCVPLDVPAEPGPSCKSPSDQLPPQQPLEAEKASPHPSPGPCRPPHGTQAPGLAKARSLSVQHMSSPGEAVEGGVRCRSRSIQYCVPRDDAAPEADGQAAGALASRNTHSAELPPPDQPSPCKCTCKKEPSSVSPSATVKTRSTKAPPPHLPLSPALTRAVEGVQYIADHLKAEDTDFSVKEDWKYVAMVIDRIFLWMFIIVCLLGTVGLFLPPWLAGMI
Chain of Neuronal acetylcholine receptor; alpha3/alpha6/beta2/beta3 (P17787 whole entry): as the sequence (P17787 whole entry) above
Chain of Neuronal acetylcholine receptor; alpha3/alpha6/beta2/beta3 (P32297 whole entry): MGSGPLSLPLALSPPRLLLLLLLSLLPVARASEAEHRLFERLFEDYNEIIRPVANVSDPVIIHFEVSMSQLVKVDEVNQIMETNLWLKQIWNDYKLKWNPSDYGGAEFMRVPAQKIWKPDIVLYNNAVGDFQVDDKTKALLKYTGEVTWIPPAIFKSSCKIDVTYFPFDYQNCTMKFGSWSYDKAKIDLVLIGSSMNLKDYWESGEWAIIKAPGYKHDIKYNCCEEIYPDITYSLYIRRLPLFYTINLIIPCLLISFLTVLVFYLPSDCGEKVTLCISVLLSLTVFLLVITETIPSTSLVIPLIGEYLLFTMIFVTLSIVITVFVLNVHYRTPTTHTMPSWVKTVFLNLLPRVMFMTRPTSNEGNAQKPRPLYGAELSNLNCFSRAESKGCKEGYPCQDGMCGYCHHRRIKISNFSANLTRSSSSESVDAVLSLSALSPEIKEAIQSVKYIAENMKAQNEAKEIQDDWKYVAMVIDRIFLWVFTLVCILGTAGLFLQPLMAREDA
Chain of Neuronal acetylcholine receptor; alpha3/alpha6/beta2/beta3 (Q15825 whole entry): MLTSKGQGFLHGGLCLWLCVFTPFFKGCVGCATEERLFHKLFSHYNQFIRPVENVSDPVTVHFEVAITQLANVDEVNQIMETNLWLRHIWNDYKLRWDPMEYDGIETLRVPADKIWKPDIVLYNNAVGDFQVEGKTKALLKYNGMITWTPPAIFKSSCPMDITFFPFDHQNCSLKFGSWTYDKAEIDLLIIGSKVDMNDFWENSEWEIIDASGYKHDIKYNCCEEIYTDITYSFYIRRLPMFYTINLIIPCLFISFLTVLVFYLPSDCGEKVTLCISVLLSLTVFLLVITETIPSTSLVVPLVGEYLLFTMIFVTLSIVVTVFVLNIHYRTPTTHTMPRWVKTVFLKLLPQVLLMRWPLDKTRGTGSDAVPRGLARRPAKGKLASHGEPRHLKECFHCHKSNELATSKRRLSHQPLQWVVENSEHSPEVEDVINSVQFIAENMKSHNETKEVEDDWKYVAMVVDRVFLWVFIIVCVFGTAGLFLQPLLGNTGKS
Chain of Neuronal acetylcholine receptor; alpha3/alpha6/beta2/beta3 (Q05901 whole entry): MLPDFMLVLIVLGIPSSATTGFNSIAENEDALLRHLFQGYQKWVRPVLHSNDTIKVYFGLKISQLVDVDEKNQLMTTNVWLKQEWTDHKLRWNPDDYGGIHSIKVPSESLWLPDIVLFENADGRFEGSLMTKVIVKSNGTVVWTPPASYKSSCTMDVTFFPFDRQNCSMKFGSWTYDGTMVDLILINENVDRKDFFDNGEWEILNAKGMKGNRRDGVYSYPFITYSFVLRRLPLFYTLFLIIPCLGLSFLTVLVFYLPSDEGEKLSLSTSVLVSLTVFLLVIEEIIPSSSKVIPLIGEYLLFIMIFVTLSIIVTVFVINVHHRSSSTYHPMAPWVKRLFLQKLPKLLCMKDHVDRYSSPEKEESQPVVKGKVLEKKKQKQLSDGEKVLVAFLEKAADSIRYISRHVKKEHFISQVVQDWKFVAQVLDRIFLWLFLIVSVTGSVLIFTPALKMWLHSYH
T2 sequence (P30926 whole entry): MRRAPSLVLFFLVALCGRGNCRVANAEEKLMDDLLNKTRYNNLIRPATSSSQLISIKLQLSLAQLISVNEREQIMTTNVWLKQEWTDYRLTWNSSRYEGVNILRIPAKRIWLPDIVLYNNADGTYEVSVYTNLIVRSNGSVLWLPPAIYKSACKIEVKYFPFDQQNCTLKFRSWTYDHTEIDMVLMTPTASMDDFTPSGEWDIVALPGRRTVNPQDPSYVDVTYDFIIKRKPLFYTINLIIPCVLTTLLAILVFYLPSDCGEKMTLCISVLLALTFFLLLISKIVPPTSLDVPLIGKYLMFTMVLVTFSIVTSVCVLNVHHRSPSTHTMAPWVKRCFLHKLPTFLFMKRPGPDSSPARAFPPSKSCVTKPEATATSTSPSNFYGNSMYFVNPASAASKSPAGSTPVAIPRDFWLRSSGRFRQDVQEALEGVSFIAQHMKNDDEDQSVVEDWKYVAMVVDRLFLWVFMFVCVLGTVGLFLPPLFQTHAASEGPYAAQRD
T2 sequence (P32297 whole entry): as the sequence (P32297 whole entry) above
Chain of Neuronal acetylcholine receptor subunit alpha-7 (P36544 whole entry): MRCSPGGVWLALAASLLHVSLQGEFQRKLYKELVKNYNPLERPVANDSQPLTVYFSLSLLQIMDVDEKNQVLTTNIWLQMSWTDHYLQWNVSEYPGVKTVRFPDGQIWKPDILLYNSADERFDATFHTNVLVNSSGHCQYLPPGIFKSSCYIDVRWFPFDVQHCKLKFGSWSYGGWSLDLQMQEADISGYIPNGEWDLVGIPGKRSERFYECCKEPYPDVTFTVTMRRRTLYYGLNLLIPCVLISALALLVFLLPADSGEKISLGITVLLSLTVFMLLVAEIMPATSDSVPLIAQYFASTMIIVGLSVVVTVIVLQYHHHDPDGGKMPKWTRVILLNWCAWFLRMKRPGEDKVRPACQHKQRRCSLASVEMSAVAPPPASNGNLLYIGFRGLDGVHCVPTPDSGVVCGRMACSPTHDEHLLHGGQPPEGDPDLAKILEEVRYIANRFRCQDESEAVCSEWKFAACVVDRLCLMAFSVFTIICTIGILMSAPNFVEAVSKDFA

Turning to `CC(C)Oc1cncc(C2=CC3CNCC(C2)C3)c1` (centres undefined), the Ki in [1] came out at 0.26 nM; in [6] it was 105 nM; in [15] it was 2.6 nM; in [18] it was 4.8 nM. Moreover, the EC50 is 562 nM in experiment [2]; 1400 nM in experiment [3]; above 10000 nM in experiment [7]; 69 nM in experiment [9]; 2800 nM in experiment [11]; 164 nM in [13]. In [16], the concentration for a half-maximal effect (EC50) came to 1090 nM. Further, the %max in [4] came to 160%; in experiment [5] it was 3%; in experiment [8] it was 92%; in experiment [10] it was 75%; in [12] it was 11%; in experiment [14] it was 54%. The %max in experiment [17] turned out to be 86%.

As to `C1=C(c2cncc(Oc3ccccc3)c2)CC2CNCC1C2` (centres undefined), the inhibition constant Ki in [1] came to 0.7 nM; in [6], 22 nM; in experiment [15], 4.8 nM; in [18], 1.9 nM. Also, the half-maximal effective concentration (EC50) is 654 nM in experiment [2]; 590 nM in experiment [3]; above 10000 nM in [7]; 23 nM in experiment [9]; 350 nM in [11]; 62 nM in experiment [13]. Moreover, in [16], the EC50 worked out at 718 nM. For the same compound, the %max in experiment [4] stood at 101%; in experiment [5], 0%; in experiment [8], 31%; in experiment [10], 52%; in experiment [12], 9%; in experiment [14], 30%. The %max in experiment [17] is 57%.

Regarding `C1=C(c2cccnc2)C[C@@H]2CNC[C@H]1C2`, the inhibition constant Ki is 0.1 nM in experiment [1], 1.3 nM in experiment [6], 1 nM in experiment [15] and 23 nM in [18]. In addition, the Ratio in the experiment filed under Homo sapiens [19] stood at 15. The EC50 turned out to be 35 nM in experiment [2]; 50 nM in experiment [3]; 15 nM in experiment [7]; 73 nM in experiment [9]; 20 nM in experiment [11]; 2.3 nM in experiment [13]. Further, the EC50 in experiment [16] worked out at 1.4 nM. Further, the %max was found to be 139% in experiment [4]; 82% in experiment [5]; 28% in [8]; 111% in [10]; 32% in [12]; 131% in [14]. For the same compound, in experiment [17], the %max was found to be 49%. In addition, the Ratio Ki in the experiment filed under Homo sapiens [20] turned out to be 230.

As for `CC(C)Oc1cncc(C2=CC3CC(C2)CN(C)C3)c1` (centres undefined), the inhibition constant (Ki) in experiment [1] was 2.2 nM; in [6], above 10000 nM; in experiment [15], 690 nM; in experiment [18], 1730 nM. Moreover, the EC50 in experiment [2] was above 10000 nM; in experiment [3], 3500 nM; in experiment [7] it was above 10000 nM; in experiment [9], above 10000 nM; in [11], 21300 nM; in experiment [13], above 10000 nM. The 50% effective concentration (EC50) in experiment [16] was found to be 879 nM. In addition, the %max in experiment [4] came out at 15%; in experiment [5], 0.2%; in experiment [8], 60%; in experiment [10] it was 1%; in experiment [12], 10%; in [14] it was 3.3%. For the same compound, in [17], the %max worked out at 63%.

For the compound `COc1ccc(C2=CC3CC(C2)CN(C)C3)cn1` (centres undefined), the inhibition constant (Ki) in experiment [1] was 797 nM; in experiment [6], above 10000 nM; in experiment [18] it was above 10000 nM. The EC50 is above 10000 nM in experiment [2], 1890 nM in experiment [9] and 3460 nM in [13]. The results for the %max in [4], in experiment [10] and in experiment [14] were 61%, 91% and 20%, respectively.

Turning to `CN1C[C@@H]2C=C(c3cccnc3)C[C@@H](C2)C1`, the Ki in experiment [1] came to 9.4 nM; in [6] it was 70 nM; in experiment [15], 320 nM; in [18], 1800 nM. For the same compound, the EC50 in experiment [2] was above 10000 nM; in experiment [3] it was 3100 nM; in experiment [7], above 10000 nM; in experiment [9], above 10000 nM; in [11], 6000 nM; in experiment [13], 6660 nM. Moreover, the half-maximal effective concentration (EC50) in [16] was 855 nM. Besides, the %max is 25% in [4]; 9% in experiment [5]; 87% in [8]; 53% in experiment [10]; 18% in [12]; 17% in [14]. For the same compound, the %max in [17] came to 13%.

Consider `CN1C[C@H]2C=C(c3cccnc3)C[C@H](C2)C1`, for which the Ki in experiment [1] is 2.1 nM; in experiment [6], 74 nM; in experiment [15] it was 300 nM; in [18] it was 534 nM. Besides, the EC50 in [2] is 7660 nM; in experiment [3], 3500 nM; in experiment [7], above 10000 nM; in experiment [9], 7530 nM; in experiment [11] it was 3800 nM; in experiment [13], above 10000 nM. Also, the EC50 in experiment [16] was above 10000 nM. Further, the %max in experiment [4] turned out to be 31%; in experiment [5], 7%; in experiment [8] it was 100%; in experiment [10] it was 19%; in experiment [12], 19%; in [14] it was 11%. Besides, the %max in experiment [17] turned out to be 27%.

On to `Fc1ccc(C2=CC3CNCC(C2)C3)cn1` (centres undefined), for which the Ki in experiment [1] was determined as 0.4 nM; in [6], 20 nM; in experiment [18], 28 nM. The EC50 worked out at 85 nM in [2], 99 nM in experiment [9] and 85 nM in experiment [13]. Moreover, the figures for the %max in [4], in experiment [10] and in experiment [14] were 140%, 104% and 136%, respectively.

Consider `Clc1ccc(C2=CC3CNCC(C2)C3)nn1` (centres undefined), for which the Ki in experiment [1] came out at 0.4 nM; in experiment [6], 77 nM; in experiment [18], 73 nM. For the same compound, the EC50 in [2] is 595 nM; in [9], 149 nM; in [13], 80 nM. Moreover, the figures for the %max in [4], in [10] and in experiment [14] were 135%, 118% and 160%, respectively.

For `N#Cc1cncc(C2=C[C@H]3CNC[C@@H](C2)C3)c1`, the results for the inhibitory constant (Ki) in experiment [1], in [6] and in [18] were 0.3 nM, 73 nM and 15 nM, respectively. The half-maximal effective concentration (EC50) in experiment [2] worked out at 4190 nM; in [9] it was 355 nM; in [13], 256 nM. The %max in [4] amounted to 136%; in [10] it was 95%; in experiment [14] it was 88%.

Turning to `Fc1cncc(C2=C[C@H]3CNC[C@@H](C2)C3)c1`, the Ki in experiment [1] stood at 0.2 nM; in [6], 3.3 nM; in experiment [18], 8.3 nM. Besides, the values for the 50% effective concentration (EC50) in [2], in experiment [9] and in [13] were 50 nM, 155 nM and 29 nM, respectively. For the same compound, the results for the %max in experiment [4], in experiment [10] and in [14] were 140%, 100% and 119%, respectively.

As to `C1=C(c2cncc(-c3ccccc3)c2)CC2CNCC1C2` (centres undefined), the inhibitory constant (Ki) was determined as 0.8 nM in experiment [1], 3220 nM in experiment [6] and 17 nM in experiment [18]. In addition, the EC50 in experiment [2] was above 10000 nM; in [9], 181 nM; in experiment [13], 85 nM. In addition, the %max in [4] was 61%; in [10] it was 33%; in experiment [14] it was 5.3%.

What is called Ki is a dissociation constant, usually derived from enzyme kinetics or from competition with a known ligand. Lower therefore signals higher affinity. In general, EC50 refers to the concentration giving half of the maximal effect.

The values are drawn from ChEMBL document CHEMBL2176949 (J Med Chem, 2012).
